The IC50 is the point on the concentration scale where inhibition reaches its midpoint. Low values mean greater potency in that assay, high ones weaker potency in that assay.

Activity calls are given as the source filed them. No cut-off for these calls is given here.

From ChEMBL document CHEMBL1146049, “Novel dual inhibitors of calpain and lipid peroxidation with enhanced cellular activity” (Bioorg Med Chem Lett, 2006) come the findings set out here.

The nature of assay [1]: Inhibition of maitotoxin induced intracellular calpain in glioma C6 cells. It counts as functional, cell-based. To be noted: Rattus norvegicus. In short, it runs like this: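 Rat glioma C6 cells were exposed to compound for 4 h, the last 3 h with maitotoxin to activate calpain. Intracellular calpain activity was read as cleavage of the fluorogenic substrate Suc-Leu-Tyr-AMC. IC50 values are means of three experiments.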

Assay [2] deals with Calpain 1 (Homo sapiens, UniProt P07384). Nature of the assay: (§1) Inhibition of isolated human calpain1. It counts as protein-complex assay. The method in brief: (§2)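 Isolated human calpain 1 enzyme assay with Suc-Leu-Tyr-AMC as substrate; IC50 determined.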
In assay [3] the target is T1, Caspase-3 (Homo sapiens) (UniProt P42574).
T1 sequence (whole entry): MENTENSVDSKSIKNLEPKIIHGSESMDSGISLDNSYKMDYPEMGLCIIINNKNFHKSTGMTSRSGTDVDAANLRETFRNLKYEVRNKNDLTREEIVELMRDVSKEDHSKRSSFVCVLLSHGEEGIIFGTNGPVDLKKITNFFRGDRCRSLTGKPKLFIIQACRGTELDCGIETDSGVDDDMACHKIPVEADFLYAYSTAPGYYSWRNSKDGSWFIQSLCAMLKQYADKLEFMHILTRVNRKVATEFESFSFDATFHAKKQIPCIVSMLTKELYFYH
Nature of the assay: Inhibition of caspase3.

Assay [4] concerns the target Cathepsin B (Homo sapiens) (UniProt P07858). Briefly: Inhibition of cathepsinB.
Assay [5] has as its target Chymotrypsinogen A (Bos taurus) (UniProt P00766). Nature of the assay: Inhibition of alpha chymotrypsin.
Assay [6] in a line: Ratio of pIC50 (rat calpain/human calpain 1). In short, it runs like this:
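pRatio = −log(intracellular calpain IC50 / human calpain 1 IC50). The intracellular IC50 comes from glioma C6 cells, which were exposed to compound for 4 h in total, including 3 h with maitotoxin to induce calpain activation, with Suc-Leu-Tyr-AMC as substrate. The enzymatic IC50 comes from isolated human calpain 1 with the same substrate.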

Assay [7] has as its system Radical scavenging activity. Nature of the assay: Inhibition of ferrous induced lipid peroxidation in rat brain microsomes. The assay is classed as functional.
In assay [8] the target is T2, Calpain 1 (Homo sapiens, UniProt P04632+P07384).
T2 sequence (P04632 whole entry): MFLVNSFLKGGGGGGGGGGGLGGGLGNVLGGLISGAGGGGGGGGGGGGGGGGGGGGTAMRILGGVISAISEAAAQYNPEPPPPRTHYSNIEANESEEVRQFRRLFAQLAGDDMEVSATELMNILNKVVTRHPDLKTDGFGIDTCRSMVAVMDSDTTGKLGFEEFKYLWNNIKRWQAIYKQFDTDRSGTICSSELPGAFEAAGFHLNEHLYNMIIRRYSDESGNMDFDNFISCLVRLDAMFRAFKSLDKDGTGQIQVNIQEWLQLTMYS
T2 sequence (P07384 whole entry): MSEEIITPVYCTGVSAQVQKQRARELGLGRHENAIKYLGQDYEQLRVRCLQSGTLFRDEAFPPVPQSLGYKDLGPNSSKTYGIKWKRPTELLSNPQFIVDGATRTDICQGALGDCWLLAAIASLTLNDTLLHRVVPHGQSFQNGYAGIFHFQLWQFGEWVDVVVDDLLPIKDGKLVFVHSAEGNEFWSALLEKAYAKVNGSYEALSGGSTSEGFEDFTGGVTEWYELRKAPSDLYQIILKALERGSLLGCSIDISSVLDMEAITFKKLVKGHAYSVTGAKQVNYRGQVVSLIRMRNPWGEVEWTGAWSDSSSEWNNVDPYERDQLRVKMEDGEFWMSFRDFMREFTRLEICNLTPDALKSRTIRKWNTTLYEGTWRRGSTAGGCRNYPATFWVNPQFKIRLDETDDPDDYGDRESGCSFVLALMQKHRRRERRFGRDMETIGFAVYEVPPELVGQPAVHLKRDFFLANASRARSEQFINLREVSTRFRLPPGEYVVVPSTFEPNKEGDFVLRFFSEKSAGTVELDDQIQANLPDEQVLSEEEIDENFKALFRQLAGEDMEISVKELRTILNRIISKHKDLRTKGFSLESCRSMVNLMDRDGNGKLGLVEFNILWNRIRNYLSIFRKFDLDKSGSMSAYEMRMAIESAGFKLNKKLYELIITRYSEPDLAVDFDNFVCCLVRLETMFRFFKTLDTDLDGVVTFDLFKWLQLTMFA
Described as §1. It counts as protein-complex assay. In short, it runs like this: as §2

For `CC(C)C[C@H](NC(=O)COc1ccc2c(c1)Nc1ccccc1S2)C(=O)N[C@@H](CC(C)C)C(=O)N[C@H]1CCOC1O` (stereo in doubt; 6d-08) [listing 1 of 2 here], the IC50 in assay [1] worked out at 600 nM; in assay [2], 105 nM.

As to `CC(C)C[C@H](NC(=O)C(C)(C)NC(=O)COc1ccc2c(c1)Nc1ccccc1S2)C(=O)N[C@H]1CCOC1O` (some centres not stated), the IC50 in assay [1] worked out at 30000 nM; in assay [2] it was 138 nM. The outcome in assay [3] and in assay [5] was inactive. Further, the result in assay [4] was Active. For the same compound, in assay [6], the Negative log of IC50 ratio (cellular/enzyme) stood at 0.66.

Regarding `CC(C)C[C@H](NC(=O)[C@@H](NC(=O)COc1ccc2c(c1)Nc1ccccc1S2)C(C)C)C(=O)N[C@H]1CCOC1O` (some centres not stated), the IC50 came to 1000 nM in assay [1] and 75.9 nM in assay [2]. Further, the outcome in assay [3] and in assay [5] was inactive. Besides, in assay [4], the outcome was Active. The Negative log of IC50 ratio (cellular/enzyme) in assay [6] stood at 1.88.

Take `CC(C)C[C@H](NC(=O)[C@H](CO)NC(=O)COc1ccc2c(c1)Nc1ccccc1S2)C(=O)N[C@H]1CCOC1O` (some centres not stated): the IC50 turned out to be 3000 nM in assay [1] and 48.7 nM in assay [2]. Also, the result in assay [3] and in assay [5] was inactive. In addition, the result in assay [4] was Active. The Negative log of IC50 ratio (cellular/enzyme) in assay [6] came to 1.21.

As for `CC(C)C[C@H](NC(=O)[C@H](NC(=O)COc1ccc2c(c1)Nc1ccccc1S2)C(C)C)C(=O)N[C@H]1CCOC1O` (some centres not stated), the IC50 in assay [1] is 16000 nM; in assay [2], 553 nM. In addition, the outcome in assay [3] and in assay [5] was inactive. Besides, the outcome in assay [4] was Active. Further, the Negative log of IC50 ratio (cellular/enzyme) in assay [6] came out at 1.54.

For the compound `CC(C)C[C@H](NC(=O)c1ccc2c(c1)Nc1ccccc1S2)C(=O)N[C@@H](CC(C)C)C(=O)N[C@H]1CCOC1O` (some centres not stated), the IC50 in assay [1] stood at 1800 nM; in assay [2], 85.5 nM; in assay [7], 1100 nM.

For `CC(=O)OC1OCC[C@@H]1NC(=O)[C@H](CC(C)C)NC(=O)[C@H](CC(C)C)NC(=O)c1ccc2c(c1)Nc1ccccc1S2` (some centres not stated), the results for the IC50 in assay [1], in assay [2] and in assay [7] were 1700 nM, 905 nM and 2310 nM, respectively.

`Cc1cc(C(C)(C)C)c(O)c(C(C)(C)C)c1` [BUTYLATED HYDROXYTOLUENE] showed a concentration for half-maximal inhibition (IC50) in assay [7] of 3250 nM.

With `CC(C)C[C@H](NC(=O)Cc1ccc2c(c1)Nc1ccccc1S2)C(=O)N[C@@H](CC(C)C)C(=O)N[C@H]1CCOC1O` (some centres not stated), the concentration for half-maximal inhibition (IC50) in assay [1] is 2500 nM; in assay [2], 55.4 nM; in assay [7], 966 nM.

Regarding `CC(C)C[C@H](NC(=O)CCc1ccc2c(c1)Nc1ccccc1S2)C(=O)N[C@@H](CC(C)C)C(=O)N[C@H]1CCOC1O` (some centres not stated), the IC50 in assay [1] worked out at 10000 nM; in assay [2], 150 nM; in assay [7] it was 3300 nM.

For `CC(C)C[C@H](NC(=O)CNC(=O)COc1ccc2c(c1)Nc1ccccc1S2)C(=O)N[C@H]1CCOC1O` (some centres not stated), the values for the IC50 in assay [1] and in assay [2] were 63000 nM and 8 nM, respectively. Moreover, the result in assay [3] and in assay [5] was inactive. For the same compound, the result in assay [4] was Active. In assay [6], the Negative log of IC50 ratio (cellular/enzyme) was -0.9.

As for `CC(C)C[C@H](NC(=O)[C@H](C)NC(=O)COc1ccc2c(c1)Nc1ccccc1S2)C(=O)N[C@H]1CCOC1O` (some centres not stated), the IC50 in assay [1] was found to be 15000 nM; in assay [2] it was 25 nM. In addition, the outcome in assay [3] and in assay [5] was inactive. In addition, in assay [4], the outcome was Active. Moreover, in assay [6], the Negative log of IC50 ratio (cellular/enzyme) turned out to be 0.22.

As for `CC(C)C[C@H](NC(=O)[C@@H](NC(=O)COc1ccc2c(c1)Nc1ccccc1S2)[C@H](C)O)C(=O)N[C@H]1CCOC1O` (some centres not stated), the figures for the IC50 in assay [1] and in assay [2] were 2000 nM and 38 nM, respectively. Also, the result in assay [3] and in assay [5] was inactive. The outcome in assay [4] was Active. Moreover, the Negative log of IC50 ratio (cellular/enzyme) in assay [6] is 1.28.

In the case of `CC(C)C[C@H](NC(=O)[C@@H](NC(=O)COc1ccc2c(c1)Nc1ccccc1S2)c1ccccc1)C(=O)N[C@H]1CCOC1O` (some centres not stated), the values for the concentration for half-maximal inhibition (IC50) in assay [1] and in assay [2] were 5000 nM and 222 nM, respectively. The result in assay [3] and in assay [5] was inactive. Further, the outcome in assay [4] was Active. Besides, the Negative log of IC50 ratio (cellular/enzyme) in assay [6] came out at 1.65.

In the case of `CC(C)C[C@H](NC(=O)COc1ccc2c(c1)Nc1ccccc1S2)C(=O)N[C@@H](CC(C)C)C(=O)N[C@H]1CCOC1O` (stereo in doubt; 6d), the IC50 worked out at 105 nM in assay [8] and 333 nM in assay [7].

Turning to `CCC[C@H](NC(=O)COc1ccc2c(c1)Nc1ccccc1S2)C(=O)N[C@@H](CC(C)C)C(=O)N[C@H]1CCOC1O` (some centres not stated), the IC50 in assay [1] is 600 nM; in assay [2] it was 151 nM. Besides, the outcome in assay [3] and in assay [5] was inactive. For the same compound, the outcome in assay [4] was Active. The Negative log of IC50 ratio (cellular/enzyme) in assay [6] turned out to be 2.4.

As to `CC[C@H](NC(=O)COc1ccc2c(c1)Nc1ccccc1S2)C(=O)N[C@@H](CC(C)C)C(=O)N[C@H]1CCOC1O` (some centres not stated), the IC50 was 800 nM in assay [1] and 88.6 nM in assay [2]. For the same compound, the result in assay [3] and in assay [5] was inactive. Also, the result in assay [4] was Active. Besides, in assay [6], the Negative log of IC50 ratio (cellular/enzyme) came to 2.05.

Turning to `CC(C)C[C@H](NC(=O)[C@@H](NC(=O)COc1ccc2c(c1)Nc1ccccc1S2)C(C)(C)C)C(=O)N[C@H]1CCOC1O` (some centres not stated), the IC50 came out at 4000 nM in assay [1] and 354 nM in assay [2]. Further, the result in assay [3] and in assay [5] was inactive. In assay [4], the result was Active. For the same compound, the Negative log of IC50 ratio (cellular/enzyme) in assay [6] worked out at 1.95.

Consider `CC(C)C[C@H](NC(=O)COc1ccc2c(c1)Nc1ccccc1S2)C(=O)N[C@@H](CC(C)C)C(=O)N[C@H]1CCOC1O` (stereo in doubt; 6d-08) [listing 2 of 2 here], for which the outcome in assay [3] and in assay [5] was inactive. Moreover, in assay [4], the result was Active. Also, the Negative log of IC50 ratio (cellular/enzyme) in assay [6] amounted to 2.24.
